Compound activity as filed in PubChem.
The list is not random: actives were taken first. Their share in the collection is about 0.79%.
TNAP inh hi DEA: blocks human TNAP under high phosphate acceptor concentration; P05186; purified TNAP, CDP-star luminescence, 1 M DEA; inhibition, % at 20 µM; 200,000 tested, 0.03% active;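 active = over 50% inhibition of tissue-nonspecific alkaline phosphatase at 20 µM in the single-dose screen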
Target sequence (P05186 whole entry, looked up): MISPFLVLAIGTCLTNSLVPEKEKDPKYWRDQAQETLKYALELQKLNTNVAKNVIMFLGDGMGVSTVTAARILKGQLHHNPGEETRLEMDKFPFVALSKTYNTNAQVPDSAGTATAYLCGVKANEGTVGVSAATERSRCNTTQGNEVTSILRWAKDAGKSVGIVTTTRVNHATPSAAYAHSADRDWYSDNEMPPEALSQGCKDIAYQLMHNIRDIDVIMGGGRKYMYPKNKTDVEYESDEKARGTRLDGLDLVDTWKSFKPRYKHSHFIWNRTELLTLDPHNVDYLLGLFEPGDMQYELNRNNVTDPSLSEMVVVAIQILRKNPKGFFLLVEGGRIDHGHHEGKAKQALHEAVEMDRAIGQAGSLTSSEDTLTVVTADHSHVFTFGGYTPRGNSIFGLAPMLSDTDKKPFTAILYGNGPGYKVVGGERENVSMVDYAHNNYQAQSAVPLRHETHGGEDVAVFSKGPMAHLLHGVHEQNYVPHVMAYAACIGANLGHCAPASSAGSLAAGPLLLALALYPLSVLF
Redox H2O2 prof: compounds producing H2O2 with reducing agent – biochemical, NIH compound library profiling, artefact control for MLSCN library redox annotation, primary screen; DTT-dependent redox cycling H2O2, phenol red/HRP absorbance; 100% = 100 µM peroxide control, 0% = buffer; activation, % at 10 µM; 200,000 tested, 0.03% active; AID 878;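 active = activation of at least 50% relative to the plate's high and low controls in the primary single-dose screen; inactive = activation below 50%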;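 note: compound incubated with DTT at 0.8 mM final as the reducing agent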
TNAP act hiacc: increases human TNAP activity under high phosphate acceptor concentration; P05186; purified TNAP, CDP-star luminescence, 1 M DEA, 30 min; active compounds read high; 0 = EDTA background, 1 = DMSO-only activity; activation factor at 20 µM; 200,000 tested, under 10 active; AID 1136;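 active = activation factor at least 2 at 20 µM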
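Assay system: human TNAP; Input: enzyme diluted 1/800 final; Reagent: CDP-star luminogenic substrate at 100 µM final; Timing: 30 min, room temperature; Signal: luminescence; Evaluation: TNAP activation factor scaled between EDTA and DMSO control wells.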
p97 ATPase inh: inhibitors of human p97 ATPase; AID 1481; recombinant p97 ATPase, Kinase-Glo ATP luminescence, 3 h; inhibition, % at 8 µM; 220,000 tested, 0.42% active; P55072; in the data active = inhibition above about 15%
TNAP inh noacc: inhibitors of human TNAP without phosphate acceptor | purified TNAP, CDP-star luminescence, 30 min | 200,000 tested, 0.26% active | inhibition, % at 20 µM | AID 1012 | P05186;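 active = tissue-nonspecific alkaline phosphatase inhibition above about 50% at 20 µM in the single-dose screen, limit read from the data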
G6PDH CS: L. mesenteroides G6PDH inhibition counter-screen; Purified L. mesenteroides G6PDH, diaphorase/resazurin coupled fluorescence, 45 min; inhibition, % at 5 µM; 200,000 tested, 0.12% active; AID 1020; in the data active = inhibition above about 50%
Of the large screens only hits and unclear results are named; the others gave an inactive call.

CCn1ncc(Br)c1C(=O)Nc1cc([N+](=O)[O-])ccc1C	none
Oc1ccc2ccccc2c1C=Nc1ccc(Cl)cn1	G6PDH CS 58
Cn1c(=O)c2c(nc(SCC(=O)N(C3CCCCC3)C3CCCCC3)n2C)n(C)c1=O	none (no result: TNAP inh hi DEA, TNAP act hiacc, TNAP inh noacc, G6PDH CS)
CCCC(=O)n1nc(-c2ccc(OC)cc2)nc1N	none
O=C(O)C(Cc1ccccc1)N1C(=O)/C(=C/C=C/c2ccco2)SC1=S (stereo not drawn)	p97 ATPase inh 27 (no result: TNAP inh hi DEA, Redox H2O2 prof, TNAP act hiacc, TNAP inh noacc, G6PDH CS)
O=c1[nH][nH]c2c(N=Cc3ccccc3O)ccc(F)c12	p97 ATPase inh 40 (no result: TNAP inh hi DEA, Redox H2O2 prof, TNAP act hiacc, TNAP inh noacc, G6PDH CS)
Cc1cccc(Cn2nnc3c2C(=O)c2ccccc2C3=O)c1	G6PDH CS 54
O=C1/C(=C/c2ccc(O)cc2)SC(=S)N1Cc1cccnc1	TNAP inh hi DEA 63
CN(C)c1ccc(/C=C/c2ccc3c4ccccc4ccc3[n+]2-c2ccccc2)cc1	TNAP inh hi DEA 69, TNAP inh noacc 74
O=c1cc(/N=C/c2coc3c(ccc4ccccc43)c2=O)[nH]c(=S)[nH]1	TNAP inh noacc 53
COc1ccc(-c2cc(-c3ccc(OC)cc3)[nH]n2)cc1	TNAP inh noacc 66
CCOC(=O)c1cc(-c2cccc([N+](=O)[O-])c2)n[nH]1	TNAP inh noacc 62
CN(C)c1ccc(/C=C/c2ccc3ccccc3[n+]2C)cc1	TNAP inh hi DEA 57, TNAP inh noacc 57
CCOC(=O)/C=C/C(=O)Nc1ccc(S(=O)(=O)N(C)c2ccccc2)cc1	none
O=C1OCc2cccc([N+](=O)[O-])c21	none
Oc1c(Cl)cc(Cl)cc1/C=C/c1ccc2cccc(O)c2n1	none
COc1ccc(-c2[nH]ncc2CN2CCC(C(=O)N3CCOCC3)CC2)c(F)c1	TNAP inh noacc 68
O=C1C2C3C=CC(C3)C2C(=O)N1c1n[nH]c(CCc2ccccc2)n1 (stereo not drawn)	TNAP inh noacc 68
COc1ccc(NC(=O)NC(C)(C(F)(F)F)C(F)(F)F)cc1	none
Cc1c(N=C2N=C(NC(=O)c3ccc(F)cc3)c3ccccc32)c(=O)n(-c2ccccc2)n1C	none
N#Cc1c(N(CCO)CCO)nc(N)c2c(N)nc3c(c12)CC(=O)N3Cc1cccs1	p97 ATPase inh 29 (no result: TNAP inh hi DEA, Redox H2O2 prof, TNAP act hiacc, TNAP inh noacc, G6PDH CS)
CCCn1c(=O)c(C#N)cn(C2CC2)c1=O	none (no result: TNAP inh hi DEA, Redox H2O2 prof, TNAP act hiacc, TNAP inh noacc, G6PDH CS)
CN(C)c1nc(N)nc(CSc2n[nH]c(-c3ccccc3)n2)n1	TNAP inh noacc 68
Cc1ccc(-c2cc(C(=O)N/N=C/c3c(C)nn(-c4ccccc4)c3C)[nH]n2)cc1	TNAP inh noacc 83
CN(C)S(=O)(=O)N(CC(=O)N(Cc1ccccc1)Cc1ccccc1)c1ccccc1	none
COc1ccc(/C=C/C(=O)NCCSCc2ccco2)cc1OC	none (no result: TNAP inh hi DEA, Redox H2O2 prof, TNAP act hiacc, TNAP inh noacc, G6PDH CS)
CCN(CC)c1ccc(C(=O)O)cc1	none
OCCCC1CCCN(Cc2cn[nH]c2-c2ccc(F)cc2F)C1 (stereo not drawn)	TNAP inh noacc 53
COC(=O)c1cn(NC(=O)c2cccc(OC)c2)c(=O)c2ccccc12	none
O=C1Nc2ccccc2N(O)N1c1cc(-c2ccc(Cl)cc2)[nH]n1	TNAP inh noacc 63
CCc1ccc(Sc2cc(C(=O)NCCN3CCOCC3)c3ccccc3n2)cc1	none
CCCC/C(O)=N\S(=O)(=O)c1ccc(N=NN(C)C)cc1	none
Oc1ccc(/C=N/NC(=S)Nc2cccnc2)cc1O	TNAP inh noacc 78 (no result: Redox H2O2 prof)
O=C(O)c1cccc(-n2cccc2/C=C2/NC(=O)N(c3cccc(Cl)c3)C2=O)c1	none (no result: TNAP inh hi DEA, Redox H2O2 prof, TNAP act hiacc, TNAP inh noacc, G6PDH CS)
CCOC(=O)c1nn(-c2ccc(F)cc2)c(=O)c2c(N)scc12	G6PDH CS 51
O=C(N/N=C/c1ccccc1C(=O)O)c1cc(-c2ccc3c4c(cccc24)CC3)n[nH]1	TNAP inh noacc 74
COc1cc(OC)cc(-c2nc(N)n[nH]2)c1	none
Fc1ccc(-c2c[nH]c(=S)n2Cc2ccccc2)cc1	none
O=C(CSc1n[nH]c(-c2ccccc2)n1)c1ccccc1	TNAP inh noacc 56
CCN(CC)c1ccc(/C=C2\C(=O)c3ccc(C(=O)O)cc3C2=O)cc1	TNAP inh noacc 57
O=C(CSc1nc2scc(-c3ccco3)c2c(=O)n1-c1ccccc1)N1CCOCC1	none
CCOc1ccc(-c2cc(C(=O)NN)[nH]n2)cc1	TNAP inh noacc 67
NC(=O)NC1NC(=O)NC1=O (stereo not drawn)	none (no result: TNAP inh hi DEA, Redox H2O2 prof, TNAP act hiacc, TNAP inh noacc, G6PDH CS)
Cc1ccc(NC(=O)NNC(=O)Cn2nc(-c3ccccc3)c(-c3ccccc3)c(C#N)c2=O)cc1	p97 ATPase inh 15
COc1ccc(C2CC(C)=C(C#N)S(=O)(=O)C2C#N)cc1 (stereo not drawn)	none (no result: TNAP inh hi DEA, Redox H2O2 prof, TNAP act hiacc, TNAP inh noacc, G6PDH CS)
O=C(NCCO)Nc1ccc2nc(-c3ccco3)c(-c3ccco3)nc2c1	p97 ATPase inh 44
COc1ccc(-c2nc(N)n[nH]2)cc1	TNAP inh noacc 63
COc1cc(OC)cc(-c2cc(N3C(=O)Nc4ccccc4N3O)n[nH]2)c1	none
CCCn1c(N)c(Sc2ccc(Cl)cc2)c(=O)n(CCC)c1=O	none
CCC(=O)n1nc(-c2ccc(Cl)cc2)nc1N	TNAP inh noacc 59
CCOC(=O)c1cc(-c2ccccc2)n[nH]1	none (no result: TNAP inh hi DEA, Redox H2O2 prof, TNAP act hiacc, TNAP inh noacc, G6PDH CS)
CCO[C@H]1OC(C(=O)O)=C[C@@H](c2ccc3c(c2)OCO3)[C@@H]1CCCO	none
Cc1cc(O)c(C=Nc2ccc(Cl)cn2)c(=O)o1	none
Nc1nc(-c2ccc(Cl)cc2)nn1C(=O)c1cccnc1	TNAP inh noacc 58
COC(=O)c1cc(NS(=O)(=O)c2ccc(C)c3ccccc23)ccc1N1CCOCC1	none (no result: TNAP inh hi DEA, Redox H2O2 prof, TNAP act hiacc, TNAP inh noacc, G6PDH CS)
COc1ccc(-c2cc(C(=O)NN)[nH]n2)cc1OC	none
Cc1ccc(-c2nc(-c3cccnc3)sc2CC(=O)O)cc1	none (no result: TNAP inh hi DEA, Redox H2O2 prof, TNAP act hiacc, TNAP inh noacc, G6PDH CS)
CC(C)CCNC(=O)COc1ccc(C(=O)c2ccccc2)cc1	none
CC(C)(C)c1ccc(/C=N/NC(=S)Nc2cccnc2)cc1	none
CCCCOc1ncnc2c1[nH]c1ccc(C)cc12	none (no result: TNAP inh hi DEA, Redox H2O2 prof, TNAP act hiacc, TNAP inh noacc, G6PDH CS)
CCOc1ccc(-c2onc(C(F)(F)F)c2-c2cscn2)c(O)c1	p97 ATPase inh 29
c1ccc(-c2n[nH]c3ccccc23)cc1	TNAP inh noacc 90
COc1ccc(OC)c(C(=O)CSc2nc3ncccc3[nH]2)c1	TNAP inh noacc 63
CC(=O)Nc1ccc(NC(=O)Cc2sc(-c3cccnc3)nc2-c2ccc(C)cc2)cc1	p97 ATPase inh 15
COc1cc2cccc(OC)c(=O)c2c(OC)c1OC	none
CN(C)S(=O)(=O)c1ccc(NC(=O)CN2CCc3ccccc32)cc1	none (no result: TNAP inh hi DEA, Redox H2O2 prof, TNAP act hiacc, TNAP inh noacc, G6PDH CS)
S=C(NCCc1ccccc1)Nc1cccc2cnccc12	TNAP inh noacc 53
Cc1ccc(-c2cc(C(=O)N/N=C/c3c(C)nn(-c4ccccc4)c3C)n[nH]2)s1	TNAP inh noacc 60
CC(C)C[C@H](NC(=O)c1[nH]cnc1C(=O)N[C@H](C)c1ccccc1)C(=O)OCc1ccccc1	none
